Measured values: PMC9826235 (Chembiochem, 2022)

System: monoclonal anti-HpTGEKP antibody
Format: binding, mouse
Conditions: gas phase complex dissociation; for TambΔSmg# / ΔGm0g# / ΔHm0g#: neutral and resting complex, Tamb 298 K, two measurement series except 02; for ΔHm0g# (approximate values in running text): text rounding of Table 3
In short: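 Test phospho-hexapeptides and monoclonal antibody, each in 200 mM ammonium acetate, were mixed at a 3:1 peptide:antibody molar ratio. The mixtures were nano-electrosprayed, and multiply charged immune complex ions underwent gas phase dissociation; an unphosphorylated hexapeptide served as control. Data were duplicate series (mean, SD), fitted with a Boltzmann sigmoid. Enthalpies came from Arrhenius and Gibbs-Helmholtz plots taken at 1/Tamb.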

Substance | TambΔSmg# [kcal/mol] | ΔGm0g# | ΔHm0g# | ΔHm0g# (approximate values in running text)
HpSGERP [compound 06] | -15.87 | +64.65 kJ/mol | -0.418 kcal/mol | 
HpTEEKP [compound 09] | -15.93 | +64.64 kJ/mol | -0.485 kcal/mol | approx. −2.0 kJ/mol
HpTGEKL [compound 07] | -15.82 | +64.69 kJ/mol | -0.363 kcal/mol | 
HpTGEKP [compound 01] | -15.8 | +64.75 kJ/mol | -0.33 kcal/mol | 
HpTGERP [compound 02] | -15.74 | +64.79 kJ/mol | -0.261 kcal/mol | 
HpTGKKP [compound 05] | -15.06 | +64.84 kJ/mol | +1.81 kJ/mol | approx. +0.3 kJ/mol
HpTREKP [compound 10] | -15.43 | +64.83 kJ/mol | +0.28 kJ/mol | ~+1.8 kJ/mol
